# ChEMBL document CHEMBL1150767, “4-N-, 4-S-, and 4-O-chloroquine analogues: influence of side chain length and quinolyl nitrogen pKa on activity vs chloroquine resistant malaria” (J Med Chem, 2008)
# What was measured:
# [1] = system: Plasmodium falciparum; experiment: Antimalarial activity against chloroquine-resistant Plasmodium falciparum Dd2 after 72 hrs by SYBR green assay; assay type: functional, organism-based; conditions: Dd2, 72 h
# Summary of the method: (§1)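 Sorbitol-synchronized P. falciparum cultures (>95% rings) at 0.5% parasitemia, 1% hematocrit final, exposed to drug dilutions in complete medium 72 h at 37°C; SYBR Green I added, 1 h at 37°C, fluorescence read at 530 nm (490 nm excitation). Each dilution in triplicate; IC50 averaged over at least two separate assays.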
# [2] = system: Plasmodium falciparum; experiment: Antimalarial activity against chloroquine-resistant Plasmodium falciparum FCB after 72 hrs by SYBR green assay; assay type: functional, organism-based; summary of the method: as §1
# [3] = system: Plasmodium falciparum; experiment: Selectivity for chloroquine-resistant Plasmodium falciparum FCB over chloroquine-sensitive Plasmodium falciparum GCO3 as IC50 ratio by SYBR green assay; assay type: functional
# [4] = system: Plasmodium falciparum; experiment: Antimalarial activity against chloroquine-sensitive Plasmodium falciparum GCO3 after 72 hrs by SYBR green assay; assay type: functional, organism-based; conditions: GCO3, 72 h; summary of the method: as §1
# [5] = system: Plasmodium falciparum; experiment: Selectivity for chloroquine-resistant Plasmodium falciparum Dd2 over chloroquine-sensitive Plasmodium falciparum HB3 as IC50 ratio by SYBR green assay; assay type: functional
# [6] = system: Plasmodium falciparum; experiment: Antimalarial activity against chloroquine-sensitive Plasmodium falciparum HB3 after 72 hrs by SYBR green assay; assay type: functional, organism-based; conditions: HB3, 72 h; summary of the method: as §1
# [7] = Inhibition of haemozoin formation at pH 5.2 after 18 hrs; assay type: functional
# Summary of the method: (§2)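 Cell-free β-hematin formation in 1 mL containing lecithin (2 μg/ml final), hematin (100 μM final), 0.1 M HCl, propionate buffer at stated pH, and drug (0-1000 μM). Triplicates shaken at 37°C for 18 h. Pellets washed with pH 9.0 bicarbonate to remove uncrystallized heme, dried, dissolved in 0.1 M NaOH, and quantified by absorbance at 402 nm against a heme calibration curve.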
# [8] = Binding affinity to mu dimeric heme in aqueous solution at pH 7.5
# Summary of the method: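 Hemin first converted to μ-oxo dimer in mild alkaline solution, then titrated to pH 7.5 with Hepes buffer. Heme titrated with increasing drug (0 – 50 μM); absorbance at 402 nm recorded after each addition. Solvent-only titration served as control. Ka derived from ΔAbs402 plots by Scatchard analysis.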
# [9] = Inhibition of haemozoin formation at pH 5.6 after 18 hrs; assay type: functional; summary of the method: as §2
# [10] = system: Plasmodium falciparum; experiment: Drug accumulation in digestive vacuole of chloroquine-resistant Plasmodium falciparum assessed as vacuolar accumulation ratio at pH 5.2; assay type: ADME, organism-based
# Summary of the method: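 Calculated with the Henderson–Hasselbach equation from compound pKa values, taking cytosolic pH 7.4 and DV pH 5.2 for CQR parasites. Experimental pKa came from titrating 10 mM drug in water with 0.1 M NaOH at room temperature, using second-derivative inflection points, three determinations averaged.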
# [11] = system: Plasmodium falciparum; experiment: Drug accumulation in digestive vacuole of chloroquine-sensitive Plasmodium falciparum assessed as vacuolar accumulation ratio at pH 5.6; assay type: ADME, organism-based
# Summary of the method: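 Calculated, not measured: Henderson–Hasselbach equation with cytosolic pH 7.4 and digestive vacuole pH 5.6 (CQS), using experimental pKa values.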
# [12] = system: Plasmodium falciparum; experiment: Selectivity for chloroquine-resistant Plasmodium falciparum Indochina I over chloroquine-sensitive Plasmodium falciparum Haiti 135 as IC50 ratio by [3H]hypoxanthine uptake; assay type: functional
# [13] = system: Plasmodium falciparum; experiment: Selectivity for chloroquine-resistant Plasmodium falciparum K1 over chloroquine-sensitive Plasmodium falciparum NF54 as IC50 ratio by [3H]hypoxanthine uptake; assay type: functional
# [14] = system: Plasmodium falciparum; experiment: Antimalarial activity against chloroquine-resistant Plasmodium falciparum K1 by [3H]hypoxanthine uptake; assay type: functional, organism-based
# [15] = system: Plasmodium falciparum; experiment: Antimalarial activity against chloroquine-sensitive Plasmodium falciparum NF54 by [3H]hypoxanthine uptake; assay type: functional, organism-based
SMILES,IC50 [1],IC50 [2],Ratio IC50 [3],IC50 [4],Ratio IC50 [5],IC50 [6],IC50 [7],Ka [8],logKA [8],IC50 [9],Activity [10],Activity [11],Ratio IC50 [12],Ratio IC50 [13],IC50 [14],IC50 [15]
CCNCCCCCNc1ccnc2cc(Cl)ccc12,0.786 µM,1.27 µM,20.5,0.062 µM,37.4,0.021 µM,,,,,,,,,,
CCN(CC)CCCCSc1ccnc2cc(Cl)ccc12,4.44 µM,3.5 µM,0.622,5.63 µM,0.601,7.39 µM,216 µM,8.22 ×10⁴ /M,4.9,155 µM,170,64,,,,
CCN(CC)CCCNc1ccnc2cc(Cl)ccc12,0.026 µM,0.029 µM,4.14,0.007 µM,4.33,,,,,,,,1.2,3.33,0.06 µM,0.018 µM
CCN(CC)CCCSc1ccnc2cc(Cl)ccc12,2.66 µM,1.61 µM,0.465,3.46 µM,0.475,5.6 µM,,,,,,,,,,
CCN(CC)CCCCCCSc1ccnc2cc(Cl)ccc12,4.11 µM,3.3 µM,0.742,4.45 µM,0.683,6.02 µM,,,,,,,,,,
CCN(CC)CCCCC(CCCCN(CC)CC)Oc1ccnc2cc(Cl)ccc12,0.316 µM,0.604 µM,13.4,0.045 µM,4.31,0.073 µM,,,,,,,,,,
CCN(CC)CCSc1ccnc2cc(Cl)ccc12,5.5 µM,6.02 µM,1.04,5.74 µM,0.577,9.53 µM,,,,,,,,,,
CCNCCCNc1ccnc2cc(Cl)ccc12,0.115 µM,0.085 µM,4.25,0.02 µM,16.4,0.007 µM,,,,,,,,24.3,0.365 µM,0.015 µM
CCNCCNc1ccnc2cc(Cl)ccc12,0.081 µM,0.089 µM,7.42,0.012 µM,6.75,0.012 µM,,,,,,,,1.25,0.133 µM,0.021 µM
CCN(CC)CCCCCSc1ccnc2cc(Cl)ccc12,1.08 µM,0.814 µM,0.506,1.61 µM,0.464,2.33 µM,,,,,,,,,,
CCN(CC)CCCCCCNc1ccnc2cc(Cl)ccc12,0.085 µM,0.102 µM,6.38,0.016 µM,0.876,0.097 µM,,,,,,,11.2,,,
CCN(CC)CC(CN(CC)CC)Oc1ccnc2cc(Cl)ccc12,1.29 µM,3.83 µM,1.7,2.25 µM,0.866,1.49 µM,,,,,,,,,,
CCN(CC)CCCCNc1ccnc2cc(Cl)ccc12,0.199 µM,0.181 µM,3.69,0.049 µM,16.6,0.012 µM,24 µM,1.65 ×10⁵ /M,5.2,12 µM,23000,3700,10.2,,,
CCN(CC)CCCC(CCCN(CC)CC)Oc1ccnc2cc(Cl)ccc12,0.409 µM,0.352 µM,4.75,0.074 µM,4.35,0.094 µM,199 µM,3.47 ×10⁴ /M,4.5,687 µM,79000,5000,,,,
CCN(CC)CCCCCCOc1ccnc2cc(Cl)ccc12,4.16 µM,1.19 µM,0.524,2.27 µM,1.36,3.06 µM,,,,,,,,,,
CCN(CC)CCNc1ccnc2cc(Cl)ccc12,0.026 µM,0.03 µM,2.3,0.013 µM,2,0.013 µM,,,,,,,0.714,2.33,,0.021 µM
CCNCCCCNc1ccnc2cc(Cl)ccc12,0.649 µM,0.854 µM,32.8,0.026 µM,36.1,0.018 µM,,,,,,,,,,
CCN(CC)CCCCOc1ccnc2cc(Cl)ccc12,1.18 µM,1.1 µM,0.663,1.66 µM,0.404,2.92 µM,> 1000 µM,8.82 ×10⁴ /M,5,> 1000 µM,190,67,,,,
CCN(CC)CCOc1ccnc2cc(Cl)ccc12,4.57 µM,5.08 µM,0.96,5.29 µM,0.788,5.8 µM,,,,,,,,,,
CCNCCCCCCNc1ccnc2cc(Cl)ccc12,0.982 µM,0.987 µM,10,0.052 µM,31.3,0.019 µM,,,,,,,,,,
CCN(CC)CCCOc1ccnc2cc(Cl)ccc12,2.8 µM,2.33 µM,0.996,2.34 µM,0.549,5.1 µM,,,,,,,,,,
CCN(CC)CCCCCOc1ccnc2cc(Cl)ccc12,1.01 µM,0.93 µM,0.624,1.49 µM,0.54,1.87 µM,,,,,,,,,,
CCN(CC)CCCC(C)Nc1ccnc2cc(Cl)ccc12 (stereo unspecified) [CHLOROQUINE],,,,,,,35 µM,,,16 µM,23000,3700,,,,
CCN(CC)CCCCCNc1ccnc2cc(Cl)ccc12,0.357 µM,0.509 µM,7.17,0.066 µM,12.3,0.029 µM,,,,,,,9.67,,,
